Measurements: ChEMBL document CHEMBL2346543, “Triazolopyridazine LRRK2 kinase inhibitors” (Bioorg Med Chem Lett, 2013)
≈ marks a conversion by molar mass, not a printed value. Blank lines part the entries; values can stand above or below the compound they belong to.

Tests used:
[1] = target: Proto-oncogene tyrosine-protein kinase receptor Ret (Homo sapiens) (UniProt P07949); experiment: Inhibition of Ret (unknown origin) at 1 uM
Procedure, shortened: (§1)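 Single-point panel run by an outside contract lab: inhibition of each of 40 selected kinases measured at 1 µM test compound; percent inhibition reported.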

[2] = target: Serine/threonine-protein kinase PLK1 (Homo sapiens) (UniProt P53350); experiment: Inhibition of PLK1 (unknown origin) at 1 uM; procedure, shortened: as §1
Liver microsomes [3] = experiment: Metabolic stability in human liver microsomes; format: ADME, Microsome
Homo sapiens [4] = species on record: Homo sapiens; experiment: Selectivity ratio of IC50 for wild type LRRK2 (unknown origin) to IC50 for LRRK2 G2019S mutant (unknown origin)
Procedure, shortened: (§2)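 HTRF assay with GST-LRRK2 (G2019S or wild type) measuring inhibition of LRRKtide phosphorylation. Biotinylated LRRKtide substrate; detection with Eu(K)-labelled anti-phospho-Moesin antibody plus streptavidin-XL665, read at 620 and 665 nm. Ratio taken as wild-type IC50 over G2019S IC50.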

[5] = target: Aurora kinase A (Homo sapiens) (UniProt O14965); experiment: Inhibition of Aurora A (unknown origin) at 1 uM; procedure, shortened: as §1
[6] = target: Tyrosine-protein kinase SYK (Homo sapiens) (UniProt P43405); experiment: Inhibition of Syk (unknown origin) at 1 uM; procedure, shortened: as §1
[7] = target: Receptor tyrosine-protein kinase erbB-4 (Homo sapiens) (UniProt Q15303); experiment: Inhibition of ErbB4 (unknown origin) at 1 uM; procedure, shortened: as §1
Receptor tyrosine-protein kinase erbB-4 (Homo sapiens), sequence (Q15303 whole entry): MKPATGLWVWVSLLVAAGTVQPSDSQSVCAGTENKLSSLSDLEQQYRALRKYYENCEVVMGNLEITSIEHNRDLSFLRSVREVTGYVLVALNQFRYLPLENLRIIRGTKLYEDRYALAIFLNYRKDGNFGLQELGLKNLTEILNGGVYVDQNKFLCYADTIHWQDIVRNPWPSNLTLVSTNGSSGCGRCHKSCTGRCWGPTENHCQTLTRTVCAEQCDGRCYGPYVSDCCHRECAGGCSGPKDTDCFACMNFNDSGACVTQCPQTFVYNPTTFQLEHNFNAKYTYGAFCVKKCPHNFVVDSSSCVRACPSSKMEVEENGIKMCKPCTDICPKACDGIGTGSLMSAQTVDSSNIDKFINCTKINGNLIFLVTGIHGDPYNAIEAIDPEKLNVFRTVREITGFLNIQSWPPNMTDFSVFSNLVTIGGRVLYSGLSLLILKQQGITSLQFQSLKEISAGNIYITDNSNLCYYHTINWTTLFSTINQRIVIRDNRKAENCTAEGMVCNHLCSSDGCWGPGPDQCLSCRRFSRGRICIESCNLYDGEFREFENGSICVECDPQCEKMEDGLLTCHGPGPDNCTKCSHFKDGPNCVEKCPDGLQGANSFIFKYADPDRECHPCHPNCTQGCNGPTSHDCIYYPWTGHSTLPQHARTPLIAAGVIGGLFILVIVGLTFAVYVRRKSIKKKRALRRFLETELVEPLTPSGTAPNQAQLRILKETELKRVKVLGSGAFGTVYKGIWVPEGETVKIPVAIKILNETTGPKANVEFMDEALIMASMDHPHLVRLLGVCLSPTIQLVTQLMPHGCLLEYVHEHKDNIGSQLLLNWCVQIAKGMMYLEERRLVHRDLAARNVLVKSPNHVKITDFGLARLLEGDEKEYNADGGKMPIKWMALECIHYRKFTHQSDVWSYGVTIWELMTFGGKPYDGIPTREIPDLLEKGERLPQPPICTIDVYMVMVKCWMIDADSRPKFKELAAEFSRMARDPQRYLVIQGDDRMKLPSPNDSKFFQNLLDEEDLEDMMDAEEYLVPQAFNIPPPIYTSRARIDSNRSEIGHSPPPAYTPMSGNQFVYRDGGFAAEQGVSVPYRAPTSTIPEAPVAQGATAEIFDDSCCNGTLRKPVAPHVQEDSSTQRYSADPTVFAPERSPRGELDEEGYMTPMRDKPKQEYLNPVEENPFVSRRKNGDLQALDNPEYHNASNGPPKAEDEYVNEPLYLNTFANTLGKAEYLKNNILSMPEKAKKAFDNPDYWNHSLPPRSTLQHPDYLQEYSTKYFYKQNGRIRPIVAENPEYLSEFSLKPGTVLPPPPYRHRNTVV

[8] = target: Cyclin-dependent kinase 1/cyclin B1 (Homo sapiens) (UniProt P06493+P14635); experiment: Inhibition of CDK1/Cyclin B (unknown origin) at 1 uM; format: protein-complex assay; procedure, shortened: as §1
[9] = target: Phosphatidylinositol 4,5-bisphosphate 3-kinase catalytic subunit alpha isoform (Homo sapiens) (UniProt P42336); experiment: Inhibition of PIK3CA (unknown origin) at 1 uM; procedure, shortened: as §1
[10] = target: Serine/threonine-protein kinase Chk1 (Homo sapiens) (UniProt O14757); experiment: Inhibition of Chek1 (unknown origin) at 1 uM; procedure, shortened: as §1
Serine/threonine-protein kinase Chk1 (Homo sapiens), sequence (O14757 whole entry): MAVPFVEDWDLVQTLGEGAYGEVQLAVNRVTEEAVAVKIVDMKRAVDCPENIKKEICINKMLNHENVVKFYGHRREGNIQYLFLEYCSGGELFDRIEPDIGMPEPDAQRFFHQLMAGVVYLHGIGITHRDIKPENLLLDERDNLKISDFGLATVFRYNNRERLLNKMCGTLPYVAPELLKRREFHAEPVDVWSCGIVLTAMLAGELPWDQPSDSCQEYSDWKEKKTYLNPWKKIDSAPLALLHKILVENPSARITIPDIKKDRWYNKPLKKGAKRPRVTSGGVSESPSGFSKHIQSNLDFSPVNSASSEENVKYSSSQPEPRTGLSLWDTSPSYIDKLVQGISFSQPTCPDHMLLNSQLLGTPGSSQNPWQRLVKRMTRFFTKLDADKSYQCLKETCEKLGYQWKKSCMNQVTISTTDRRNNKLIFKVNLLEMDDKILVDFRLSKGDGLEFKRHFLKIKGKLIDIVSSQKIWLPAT

[11] = target: Tyrosine-protein kinase ABL1 (Homo sapiens) (UniProt P00519); experiment: Inhibition of Abl1 (unknown origin) at 1 uM; procedure, shortened: as §1
[12] = target: Leucine-rich repeat serine/threonine-protein kinase 2 (Homo sapiens, UniProt Q5S007, G2019S); experiment: Inhibition of LRRK2 G2019S mutant (unknown origin) by TR-FRET assay; procedure, shortened: as §2
Leucine-rich repeat serine/threonine-protein kinase 2 (Homo sapiens, UniProt Q5S007, G2019S), sequence (Q5S007 whole entry G2019S): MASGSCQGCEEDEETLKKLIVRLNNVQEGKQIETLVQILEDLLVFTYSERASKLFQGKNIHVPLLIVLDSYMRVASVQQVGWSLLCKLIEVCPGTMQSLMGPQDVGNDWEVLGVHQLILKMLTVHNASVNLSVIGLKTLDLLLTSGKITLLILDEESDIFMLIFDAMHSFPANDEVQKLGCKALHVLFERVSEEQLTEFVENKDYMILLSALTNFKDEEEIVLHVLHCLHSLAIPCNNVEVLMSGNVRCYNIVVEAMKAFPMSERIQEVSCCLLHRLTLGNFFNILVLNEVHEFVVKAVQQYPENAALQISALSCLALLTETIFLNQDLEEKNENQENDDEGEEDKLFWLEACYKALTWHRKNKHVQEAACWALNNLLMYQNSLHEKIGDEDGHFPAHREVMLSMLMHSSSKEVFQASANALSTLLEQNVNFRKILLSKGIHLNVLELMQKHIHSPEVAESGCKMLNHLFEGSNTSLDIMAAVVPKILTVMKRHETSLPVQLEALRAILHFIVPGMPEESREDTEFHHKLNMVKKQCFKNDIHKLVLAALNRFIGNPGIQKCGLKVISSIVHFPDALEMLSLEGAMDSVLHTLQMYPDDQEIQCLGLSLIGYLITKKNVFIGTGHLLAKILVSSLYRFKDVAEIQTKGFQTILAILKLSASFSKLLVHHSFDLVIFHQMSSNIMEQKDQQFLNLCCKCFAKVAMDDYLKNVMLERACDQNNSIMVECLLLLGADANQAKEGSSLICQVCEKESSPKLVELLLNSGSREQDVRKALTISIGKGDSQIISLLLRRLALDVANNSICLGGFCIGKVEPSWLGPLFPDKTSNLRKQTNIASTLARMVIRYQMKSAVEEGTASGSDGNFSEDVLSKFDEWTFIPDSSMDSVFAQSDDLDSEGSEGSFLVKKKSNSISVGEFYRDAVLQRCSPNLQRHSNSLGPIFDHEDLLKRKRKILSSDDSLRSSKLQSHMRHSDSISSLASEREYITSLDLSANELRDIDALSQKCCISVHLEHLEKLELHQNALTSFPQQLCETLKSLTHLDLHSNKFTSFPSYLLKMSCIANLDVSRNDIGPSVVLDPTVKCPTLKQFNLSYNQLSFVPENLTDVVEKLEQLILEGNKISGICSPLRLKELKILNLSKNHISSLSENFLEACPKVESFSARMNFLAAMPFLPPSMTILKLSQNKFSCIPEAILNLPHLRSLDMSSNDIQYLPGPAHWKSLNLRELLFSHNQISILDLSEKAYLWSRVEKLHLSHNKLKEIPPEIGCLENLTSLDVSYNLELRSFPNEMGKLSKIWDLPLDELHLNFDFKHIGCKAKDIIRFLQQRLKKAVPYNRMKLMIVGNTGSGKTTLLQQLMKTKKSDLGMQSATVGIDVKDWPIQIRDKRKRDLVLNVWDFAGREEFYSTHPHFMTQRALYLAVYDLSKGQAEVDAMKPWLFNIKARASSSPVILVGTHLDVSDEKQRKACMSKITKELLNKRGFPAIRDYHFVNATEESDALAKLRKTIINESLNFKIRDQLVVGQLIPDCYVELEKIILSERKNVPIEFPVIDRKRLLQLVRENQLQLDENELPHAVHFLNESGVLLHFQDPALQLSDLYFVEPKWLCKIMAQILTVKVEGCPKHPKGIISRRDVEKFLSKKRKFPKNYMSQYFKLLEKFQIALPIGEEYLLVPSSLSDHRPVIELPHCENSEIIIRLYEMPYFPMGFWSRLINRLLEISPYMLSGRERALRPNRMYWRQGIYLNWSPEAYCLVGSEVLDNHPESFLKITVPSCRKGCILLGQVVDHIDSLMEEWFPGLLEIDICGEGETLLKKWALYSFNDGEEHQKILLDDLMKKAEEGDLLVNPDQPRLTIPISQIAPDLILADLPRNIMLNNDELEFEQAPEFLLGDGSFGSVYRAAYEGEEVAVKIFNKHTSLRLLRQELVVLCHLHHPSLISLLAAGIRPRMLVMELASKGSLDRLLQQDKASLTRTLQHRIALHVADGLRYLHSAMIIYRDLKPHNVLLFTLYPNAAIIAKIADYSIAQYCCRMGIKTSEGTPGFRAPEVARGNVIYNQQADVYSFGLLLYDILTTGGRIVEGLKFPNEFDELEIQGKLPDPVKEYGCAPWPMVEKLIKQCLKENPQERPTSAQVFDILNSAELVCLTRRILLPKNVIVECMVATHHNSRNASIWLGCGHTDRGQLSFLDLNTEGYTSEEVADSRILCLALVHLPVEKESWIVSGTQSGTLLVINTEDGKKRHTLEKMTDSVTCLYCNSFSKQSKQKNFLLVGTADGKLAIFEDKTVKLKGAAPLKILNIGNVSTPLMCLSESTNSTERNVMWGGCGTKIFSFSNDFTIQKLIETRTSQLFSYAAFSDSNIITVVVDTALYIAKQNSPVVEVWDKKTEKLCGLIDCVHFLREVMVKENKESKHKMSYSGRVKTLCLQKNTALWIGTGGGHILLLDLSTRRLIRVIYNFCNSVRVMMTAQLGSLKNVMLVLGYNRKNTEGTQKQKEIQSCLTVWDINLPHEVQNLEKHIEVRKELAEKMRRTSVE

Homo sapiens [13] = species on record: Homo sapiens; experiment: Inhibition of MAPK (unknown origin) at 1 uM; procedure, shortened: as §1
[14] = Kinetic solubility of the compound in isotonic buffer at pH 7.4; format: physicochemical; conditions: read-out: Kinetic_solubility
[15] = target: RAC-alpha serine/threonine-protein kinase (Homo sapiens) (UniProt P31749); experiment: Inhibition of Akt1 (unknown origin) at 1 uM; procedure, shortened: as §1
Liver microsomes [16] = experiment: Metabolic stability in rat liver microsomes after 30 mins; format: ADME, Microsome; conditions: 0.5 h
Procedure, shortened: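 Compound incubated with NADPH-supplemented rat liver microsomes at 37 °C for 30 min; parent consumption and sulfoxide/sulfone metabolite formation monitored.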

[17] = target: Dual specificity protein kinase TTK (Homo sapiens) (UniProt P33981); experiment: Inhibition of Ttk (unknown origin) at 1 uM; procedure, shortened: as §1
[18] = target: Leucine-rich repeat serine/threonine-protein kinase 2 (Homo sapiens, UniProt Q5S007); experiment: Inhibition of wild type LRRK2 (unknown origin) by TR-FRET assay; procedure, shortened: as §2
Leucine-rich repeat serine/threonine-protein kinase 2 (Homo sapiens, UniProt Q5S007), sequence (Q5S007 whole entry): as the sequence (Q5S007 whole entry G2019S) above, with S2019G counted along it

[19] = target: RAF proto-oncogene serine/threonine-protein kinase (Homo sapiens) (UniProt P04049); experiment: Inhibition of Raf1 (unknown origin) at 1 uM; procedure, shortened: as §1
[20] = target: Cyclin-dependent kinase 5/CDK5 activator 1 (Homo sapiens) (UniProt Q00535+Q15078); experiment: Inhibition of CDK5/p25 (unknown origin) at 1 uM; format: protein-complex assay; procedure, shortened: as §1
Cyclin-dependent kinase 5/CDK5 activator 1 (Homo sapiens), sequence (Q00535 whole entry): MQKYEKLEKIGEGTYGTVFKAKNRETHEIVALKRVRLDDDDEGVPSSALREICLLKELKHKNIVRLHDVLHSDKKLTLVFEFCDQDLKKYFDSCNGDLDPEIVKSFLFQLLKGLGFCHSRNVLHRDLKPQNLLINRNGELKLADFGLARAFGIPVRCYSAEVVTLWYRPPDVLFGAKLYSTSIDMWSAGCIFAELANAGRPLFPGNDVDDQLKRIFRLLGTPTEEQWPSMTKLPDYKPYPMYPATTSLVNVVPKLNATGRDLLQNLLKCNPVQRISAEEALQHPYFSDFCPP
Cyclin-dependent kinase 5/CDK5 activator 1 (Homo sapiens), sequence (Q15078 99-307 partner limits assumed): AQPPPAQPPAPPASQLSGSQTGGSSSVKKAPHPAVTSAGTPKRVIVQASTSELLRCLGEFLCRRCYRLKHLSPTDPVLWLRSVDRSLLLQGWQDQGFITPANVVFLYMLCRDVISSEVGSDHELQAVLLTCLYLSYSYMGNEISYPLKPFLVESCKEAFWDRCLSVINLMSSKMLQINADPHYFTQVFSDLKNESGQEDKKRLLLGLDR

[21] = target: Platelet-derived growth factor receptor alpha (Homo sapiens) (UniProt P16234); experiment: Inhibition of PDGFRalpha (unknown origin) at 1 uM; procedure, shortened: as §1
[22] = target: Glycogen synthase kinase-3 beta (Homo sapiens) (UniProt P49841); experiment: Inhibition of GSK3beta (unknown origin) at 1 uM; procedure, shortened: as §1
[23] = Permeability of the compound; format: ADME; conditions: not told; read-out: permeability
[24] = target: Receptor-type tyrosine-protein kinase FLT3 (Homo sapiens) (UniProt P36888); experiment: Inhibition of Flt3 (unknown origin) at 1 uM; procedure, shortened: as §1
[25] = target: Tyrosine-protein kinase JAK1 (Homo sapiens) (UniProt P23458); experiment: Inhibition of Jak1 (unknown origin) at 1 uM; procedure, shortened: as §1
[26] = target: Macrophage colony-stimulating factor 1 receptor (Homo sapiens) (UniProt P07333); experiment: Inhibition of CSF1R (unknown origin) at 1 uM; procedure, shortened: as §1
P-gp = experiment: Efflux ratio in P-gp (unknown origin) mediated drug transport; format: ADME; conditions: human, not told

inhibition [1]: < 18%
inhibition [2]: < 18%
Stability (Liver microsomes [3]): Stable
Ratio IC50 (Homo sapiens [4]): 4.8
inhibition [5]: < 18%
inhibition [6]: < 18%
inhibition [7]: < 18%
inhibition [8]: < 18%
inhibition [9]: < 18%
inhibition [10]: < 18%
inhibition [11]: < 18%
IC50 [12]: 50 nM
inhibition (Homo sapiens [13]): < 18%
solubility kinetic [14]: 9 µM (≈ 3.35 µg/mL)
inhibition [15]: < 18%
Stability (Liver microsomes [16]): Unstable
inhibition [17]: < 18%
IC50 [18]: 242 nM
inhibition [19]: < 18%
inhibition [20]: < 18%
inhibition [21]: < 18%
inhibition [22]: < 18%
Papp [23]: 2.1 ×10⁻⁶ cm/s
inhibition [24]: < 18%
inhibition [25]: < 18%
inhibition [26]: < 18%
SMILES: FC(F)(F)c1cccc(Sc2ccc3nnc(-c4ccccc4)n3n2)c1

Ratio IC50 (Homo sapiens [4]): 2.7
efflux ratio (P-gp): 0.8
IC50 [12]: 200 nM
solubility kinetic [14]: 72 µM (≈ 23.1 µg/mL)
IC50 [18]: 535 nM
Papp [23]: 28 ×10⁻⁶ cm/s
SMILES: COC(=O)C(C)Sc1ccc2nnc(-c3cccs3)n2n1 (configuration not stated)
